# Assay results gathered from unrelated publications.
# Lines come from different studies, so protocols differ.
# Observed: metabolic stability
# Species: human
Compound,system,setting,quantity,value
Cn1c(=O)ccc2ccc(F)c(CCNC[C@H]3CN(c4cnc5c(n4)NC(=O)CO5)C(=O)O3)c21,hepatocytes,0.5 µM,hepatocyte CLint,2 µL/min/10⁶ cells
CC(C)C[C@H](NC(=O)[C@@H]1COCCCCCCC(=O)NCC(=O)N2CCC[C@H]2C(=O)N1)C(=O)[C@@]1(C)CO1,liver microsomes,"2 µM, 1 h",scaled CLint,51.7 mL/min/kg
C[C@]12CC[C@H]3[C@@H](CCC4=CC(=O)CC[C@@]43C)[C@@H]1CC[C@@H]2O,hepatocytes,1 µM,hepatocyte CLint,110 µL/min/10⁶ cells
CN1C(=O)Cc2ccc(F)c(CCNCC[C@H]3CN(c4ccc5c(n4)NC(=O)CO5)C(=O)O3)c21,hepatocytes,0.5 µM,hepatocyte CLint,< 8.2 µL/min/10⁶ cells
CNC(C)Cc1ccc2nsnc2c1 (stereo not shown),liver microsomes,0.5 µM,scaled CLint,11.2 mL/min/kg
CONC(=O)[C@H]1[C@@H](O)[C@@]2(O)c3c(OC)cc(OC)cc3O[C@@]2(c2ccc(OC)cc2)[C@@H]1c1ccccc1,liver microsomes,,microsomal CLint,11.6 µL/min/mg
COc1ccc2c(c1)[C@]13CCCC[C@@H]1[C@H](C2)N(C)CC3,hepatocytes,"0.5 µM, pH 7.4",hepatocyte CLint,19 µL/min/10⁶ cells
O=C(O[C@H]1CCC[C@@]2(C1)OOC1(O2)C2CC3CC(C2)CC1C3)N1CCCCC1 (stereo partly shown),liver microsomes,,microsomal CLint,< 11.6 µL/min/mg
COCC1=N[C@@]2(O)[C@H](C(=O)N(C)OC)[C@@H](c3ccccc3)[C@]3(c4ccc(OC)cc4)Oc4cc(OC)cc(OC)c4[C@]23N1,liver microsomes,"1 µM, pH 7.4",microsomal CLint,55.8 µL/min/mg
Cc1ncc2n1-c1ccc(Cl)cc1C(c1ccccc1F)=NC2,hepatocytes,"0.5 µM, pH 7.4",hepatocyte CLint,57.7 µL/min/10⁶ cells
